Rows were chosen to be rich in hits. Some 1.5% of all compounds tested hit in one or more screens of this group.
CTSL1 counter – blocks F. hepatica cathepsin L1 in PFM18AAP counter-screen; AID 1906; inhibition, % at 5.96 µM; actives 0.49% (n = 300,000); recombinant F. hepatica cathepsin L1, Z-Leu-Arg-MCA fluorescence;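 active = inhibition above the mean of all tested compounds plus 3 SD, set per screening campaign, cut at about 17% in these data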;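 note: 0% = plate median of test compound wells and 100% = 1 µM Z-Phe-Ala-diazomethylketone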
UCH37 DUB inh – blocks the human deubiquitinase UCH37; AID 588478; actives 0.33% (n = 330,000); inhibition, % (no concentration beside the values); Q9Y5K5; purified proteasome/UCH37, Ub-AMC cleavage fluorescence;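 active = mean inhibition over replicate wells above about 20%, limit read from the data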;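 note: 0% = compound-free wells with enzyme and 100% = wells lacking proteasome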
Target sequence (Q9Y5K5 whole entry, looked up): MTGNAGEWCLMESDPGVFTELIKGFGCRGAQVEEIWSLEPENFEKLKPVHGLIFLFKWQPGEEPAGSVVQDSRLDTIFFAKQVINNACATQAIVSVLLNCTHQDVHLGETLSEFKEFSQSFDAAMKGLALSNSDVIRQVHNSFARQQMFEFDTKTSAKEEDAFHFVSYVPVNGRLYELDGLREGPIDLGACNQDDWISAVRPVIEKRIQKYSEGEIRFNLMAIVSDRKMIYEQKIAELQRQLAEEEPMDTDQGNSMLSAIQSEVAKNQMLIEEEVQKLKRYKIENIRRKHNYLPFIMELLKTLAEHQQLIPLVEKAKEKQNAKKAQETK
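Material: Human UCH37 enzyme supplied as purified proteasome complex | Schedule: 30 min preincubation with enzyme, 25 min cleavage at room temperature | Detection: AMC fluorescence 355/460 nm | Measure: % inhibition of Ub-AMC cleavage fluorescence | Controls: Wells without proteasome as full block, compound-free enzyme plus substrate as uninhibited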
CendR NRP1 mod – modulators of CendR peptide binding to human neuropilin-1; FAM-RPARPAR peptide binding to NRP-1, fluorescence polarization; inhibition, % at 25 µM; O14786; actives 0.85% (n = 360,000);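 active = inhibition or corrected inhibition above about 18%, plus a signal ratio from 0.5 to 1.5, limit read from the data, passing the limit was not always enough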
MT1-MMP act inh – MT1-MMP (human) activation inhibition; P50281; HT1080 RFP-PRO-GFP cells, GFP/RFP ratio fluorescence, overnight; percent of plate control window, DMSO zero; GFP/RFP ratio change, % at 20 µM; actives 0.061% (n = 360,000);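 active = GFP/RFP ratio change of at least 30% with cell ATP level not reduced by more than half and red fluorescence within 50% of control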
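Material: RFP-PRO-GFP reporter HT1080 cells. Dosing: single-point 20 µM compound, 1% DMSO. Controls: DMSO and RFP-L50D-GFP cell wells. Timing: cells overnight before dosing, compound overnight, 37 °C, 5% CO2. Measure: GFP/RFP fluorescence ratio.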
DAGLB inh – diacylglycerol lipase beta (human) inhibition; Q8NCG7; HEK293T DAGLB membrane lysate, EnzChek fluorogenic substrate; inhibition, % at 5.17 µM; actives 0.059% (n = 340,000); AID 504411; in the data active = inhibition above about 34%;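 note: 0% = enzyme with vehicle and 100% = wells lacking enzyme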
* = called active by the depositor; nt = not tested or not shown.

SMILES	CTSL1 counter	UCH37 DUB inh	CendR NRP1 mod	MT1-MMP act inh	DAGLB inh
COCCNC(=O)C(=O)NN=Cc1ccc(C(=O)OC)cc1	nt	0.8	nt	nt	nt
CC(=NNC(=O)c1ccc(Br)cc1)C1C(=O)c2ccccc2C1=O	nt	10.7	nt	nt	nt
COc1ccc(/C=N/Nc2nc(C)c([N+](=O)[O-])c(N(C)c3ccccc3)n2)cc1OC	2.1	nt	28.3*	6.8	-2.5
CCOC(=O)C(C(=O)OCC)N(C#N)c1nc(N(C)C)nc(N(C)C)n1	64.6*	3.1	8.9	-0.8	-3.9
O=C(Nc1ccc(Br)cc1)C1C2C=CC3(O2)C1C(=O)N(CCN1CCCCC1)C3C(=O)NC1CCCCC1 (stereo not drawn)	7.7	6.0	4.6	2.9	2.3
CCO[C@@H]1c2c(ccc3ccc(=O)oc23)OC(C)(C)[C@H]1O	nt	-0.6	-0.3	7.8	-2.1
CCN(CC)c1ccc(C=NN2CCN(Cc3ccc(C)cc3)CC2)c(O)c1	nt	2.3	nt	nt	nt
CC(/C=C/c1ccccc1)=NNc1ccccc1[N+](=O)[O-]	nt	1.9	nt	nt	nt
COc1ccc(OCC(=O)c2c[nH]c3ccccc23)cc1	3.5	4.1	-13.5	1.7	-1.1
CCCCN(CCCC)CCn1cnc2c([nH]c3ccc(OC)cc32)c1=O	106.7*	-25.1	-8.5	1.3	-2.3
O=C(NN=C/C=C/c1cccc([N+](=O)[O-])c1)c1ccncc1	nt	11.5	nt	nt	nt
COc1cc(/C=C2\SC(=S)N(NC(=O)c3ccc(O)cc3)C2=O)ccc1O	2.5	8.8	-206.1	5.2	1.7
COc1ccccc1N(C(=O)c1ccco1)C(C(=O)NC1CCCCC1)c1cc(OC)c(OC)c(OC)c1 (stereo not drawn)	-0.2	1.0	26.5*	-7.4	0.5
Cc1cc(C(=O)NN=C/C=C/c2cccc([N+](=O)[O-])c2)n[nH]1	nt	5.1	nt	nt	nt
Cc1cc(C(=O)NN=C/C(Cl)=C/c2ccccc2)c(C)o1	nt	3.1	nt	nt	nt
COc1cc(C=Nn2c(-c3ccccc3)n[nH]c2=S)cc(OC)c1O	nt	2.5	nt	nt	nt
Cc1cc2oc(=O)cc(C)c2cc1NC(=O)CCl	79.2*	nt	0.0	1.2	nt
O=C(c1ccccc1F)N1CCN(C(=O)C(c2ccccc2)c2ccccc2)CC1	1.6	0.6	21.7*	-2.2	-1.9
Cc1nn(C)c(C(=O)NN=Cc2ccccc2)c1[N+](=O)[O-]	nt	1.6	nt	nt	nt
COc1ccc(NC(=O)C(=O)NNC(=O)c2cccs2)cc1	19.2*	7.1	3.7	-2.5	-2.6
COc1ccccc1N(CC(=O)NCCSCc1ccccc1)S(=O)(=O)c1ccc(C)cc1	7.5	4.3	18.6*	-11.6	-1.3
CN1CCN(S(=O)(=O)c2ccc(N3CCc4ccccc4C3)nc2)CC1	-0.8	3.7	21.4*	0.4	-1.2
Cc1cc(N/C(=N/S(=O)(=O)c2cc(F)ccc2F)c2ccccc2)n(-c2ccccc2)n1	-0.4	1.7	26.6*	-6.7	1.3
CCc1ccc2[nH]c(=O)c(C3C(C#N)=C(N)Oc4c3ccc3cccnc43)cc2c1 (stereo not drawn)	6.0	-32.8	1.5	-8.1	43.8*
CC1(c2nnc(Cc3ccccc3)o2)CC(c2cccc(Cl)c2)=NO1 (stereo not drawn)	-1.8	1.1	27.5*	1.6	-3.9
SMILES	CTSL1 counter	UCH37 DUB inh	CendR NRP1 mod	MT1-MMP act inh	DAGLB inh
Cc1ccccc1NC(=O)CCC(=O)OCC(=O)c1ccc(-c2ccccc2)cc1	-12.5	1.5	26.8*	-4.1	-0.1
CCOC(=O)C(C#N)=c1sc(=C2C=Cc3ccccc3N2CC)c(=O)n1CC	nt	1.8	nt	nt	nt
Cn1ccc(C(=O)NN=Cc2cccnc2)n1	nt	1.7	nt	nt	nt
CCOC(=O)N1CCC(n2c(SCC(=O)NCc3ccccc3)nc3ccccc3c2=O)CC1	-0.8	1.9	-5.9	2.4	-0.9
COc1ccccc1NC(=O)C(Sc1ccccc1)c1ccccc1 (stereo not drawn)	3.3	-0.1	-6.4	-2.2	-3.0
COc1ccccc1OCCNC(=O)CSC(=S)N1CCCC1	-2.5	4.2	-5.6	1.8	2.2
CC(C)OC(=O)CSc1nnc(-c2ccccn2)n1-c1ccccc1	-2.6	5.5	21.3*	4.3	-0.9
c1ccc(-c2nc(C3CCCCC3)c3sccc3n2)cc1	1.6	3.6	27.9*	5.0	-11.3
O=C(C1=C[C@H](c2csc3ccccc23)C[C@H](OCCCCO)O1)N1CCN(Cc2ccccc2)CC1	1.4	3.7	26.7*	-3.7	3.1
C#CCOCCOCCOCCNc1nc(N2CCN(C(=O)[C@H]([C@@H](C)CC)n3cc([C@@H](N)CC(C)C)nn3)CC2)nc(N2CCN(C(=O)[C@H](CCCCN)n3cc([C@@H](N)C(C)CC)nn3)CC2)n1 (stereo partly drawn)	31.5*	0.0	1.7	-2.8	-2.1
CCOc1cc(C(=O)NN=Cc2cn(CC)nc2C)cc(OCC)c1OCC	nt	-24.5	nt	nt	nt
CC1(C)CC(CCNC(=O)CCl)(c2ccccc2)CCO1 (stereo not drawn)	2.9	1.9	26.2*	-0.8	-4.3
C#CCOCCOCCOCCNc1nc(N2CCOCC2)nc(N2CCN(C(=O)[C@H](Cc3cc4ccccc4[nH]3)n3cc([C@@H](N)Cc4ccc(O)cc4)nn3)CC2)n1	-2.6	23.4*	3.3	-2.1	-1.6
CCCCc1cn([C@@H](CCCCN)C(=O)N2CCNCC2)nn1	0.0	5.1	22.0*	-7.2	-4.2
Cc1ccc(NC2=CC(=O)CCC2)cc1C	4.9	0.1	46.3*	-8.3	0.7
CCOC(=O)c1ccc(NC(=O)C2CC3CCC2C3)cc1 (stereo not drawn)	-0.8	6.1	13.2	0.8	nt
CCn1ncc(C=NN=C2CCC3C4CCc5cc(O)ccc5C4CCC23C)c1C (stereo not drawn)	nt	2.7	nt	nt	nt
O=C(O)c1cccc2c1Cc1cc(Cl)ccc1-2	nt	3.0	24.8*	-0.9	3.6
CN1CCN(S(=O)(=O)c2ccc(NC(=O)c3cccs3)cc2)CC1	-2.0	-0.6	21.9*	5.3	-0.4
C#CNC(=O)C1(CC=C)CCNCC1	0.4	32.2*	1.4	1.9	-0.6
COC(=O)CN(C)C(=O)c1ccc(OC)c(OC2CCN(C(C)C)CC2)c1	52.0*	4.5	5.0	-0.2	1.3
Cc1c(NC(=O)Cn2nc(C(F)(F)F)c3c2CCCC3)c(=O)n(-c2ccccc2)n1C	0.4	1.8	22.7*	2.4	-0.1
CCOC(=O)c1ccc(NS(=O)(=O)c2cc(-c3nnnn3CC)ccc2OC)cc1	-0.1	4.4	6.6	1.2	-1.6
COc1ccc(N2CCN(C(=O)CNC(=O)Cc3ccccc3)CC2)cc1	-1.5	2.4	-3.6	-2.3	-6.1
CCN(CC)C(=O)Cn1cc(C(=O)C(=O)N2CCN(c3ccccc3)CC2)c2ccccc21	-7.4	3.7	24.6*	-1.1	1.2
SMILES	CTSL1 counter	UCH37 DUB inh	CendR NRP1 mod	MT1-MMP act inh	DAGLB inh
COc1ccc(CCNC(=O)c2ccc(Cl)c(S(=O)(=O)N3CCCCCC3)c2)cc1	nt	5.5	-2.0	10.3	-2.2
O=C(OCc1cc2ccccc2[nH]c1=O)c1ccccc1	8.8	0.5	-6.5	5.1	-5.7
CC(CC(=O)Nc1ccc(Cl)cn1)=NNC(=O)Cc1cccs1	nt	6.4	nt	nt	nt
CCCn1c(SCC(=O)NCCc2ccccc2)nnc1-c1ccccn1	6.6	1.7	5.4	-7.6	-1.6
COC(=O)c1cc[n+](CC(=O)c2ccccc2)cc1	0.1	23.4*	0.1	4.0	-5.7
C#CCOCCOCCOCCNc1nc(N2CCN(C(=O)[C@H](CCCN=C(N)N)n3cc(C(N)[C@@H](C)CC)nn3)CC2)nc(N2CCN(C(=O)[C@H](CCC(=O)O)n3cc([C@@H](N)CCCCN)nn3)CC2)n1 (stereo partly drawn)	nt	33.3*	12.1	0.9	-0.2

Screens: PubChem, several laboratories
